Our source for the Tm values is ChEMBL document CHEMBL1140872, “Discovery of a potent and selective inhibitor for human carbonyl reductase 1 from propionate scanning applied to the macrolide zearalenone” (Bioorg Med Chem, 2009).

Assay [1] addresses T1, Carbonyl reductase [NADPH] 1 (Homo sapiens) (UniProt P16152).
T1 sequence (whole entry): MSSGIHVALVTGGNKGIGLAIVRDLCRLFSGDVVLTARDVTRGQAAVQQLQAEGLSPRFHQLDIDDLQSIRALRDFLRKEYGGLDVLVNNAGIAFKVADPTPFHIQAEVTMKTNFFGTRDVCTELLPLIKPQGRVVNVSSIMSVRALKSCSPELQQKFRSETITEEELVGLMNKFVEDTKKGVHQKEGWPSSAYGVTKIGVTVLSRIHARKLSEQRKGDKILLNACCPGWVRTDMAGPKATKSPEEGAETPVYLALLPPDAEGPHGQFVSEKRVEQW
As to the kind of experiment: Binding affinity to human recombinant carbonyl reductase 1 expressed in Escherichia coli assessed as thermal shift by differential scanning fluorimetry in presence of NADP+. Summed up:
(§1)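 Thermal-shift (DSF) binding assay with purified recombinant catalytic domains or proteins carrying an N- or C-terminal His6 tag or GST fusion. Purity was >95% by SDS/PAGE and identity was confirmed by MS. Protein was at 2 µM final in 10 mM HEPES pH 7.5 and 150 mM NaCl. Tm shift is reported, with 2 °C as the threshold for binding.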

Assay [2] deals with T2, Carbonyl reductase [NADPH] 3 (Homo sapiens) (UniProt O75828).
T2 sequence (whole entry): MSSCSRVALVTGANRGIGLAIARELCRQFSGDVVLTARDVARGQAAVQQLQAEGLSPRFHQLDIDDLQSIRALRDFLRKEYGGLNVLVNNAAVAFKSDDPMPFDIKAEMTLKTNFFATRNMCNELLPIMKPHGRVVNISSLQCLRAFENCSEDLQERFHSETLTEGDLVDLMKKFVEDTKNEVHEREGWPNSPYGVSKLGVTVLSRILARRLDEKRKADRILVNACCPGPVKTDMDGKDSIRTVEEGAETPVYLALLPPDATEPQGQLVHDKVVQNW
As to the kind of experiment: Binding affinity to human recombinant carbonyl reductase 3 expressed in Escherichia coli assessed as thermal shift by differential scanning fluorimetry in presence of NADP+. Summed up:
as §1

In assay [3] the target is T2, Carbonyl reductase [NADPH] 3 (Homo sapiens). In words: Binding affinity to human recombinant carbonyl reductase 3 expressed in Escherichia coli assessed as thermal shift by differential scanning fluorimetry in presence of NADPH. The procedure, abridged:
as §1

The target of assay [4] is Serine/threonine-protein kinase pim-3 (Homo sapiens) (UniProt Q86V86). As to the kind of experiment: Binding affinity to human recombinant PIM3 expressed in Escherichia coli assessed as thermal shift by differential scanning fluorimetry. Summed up:
as §1

Assay [5] has as its target T1, Carbonyl reductase [NADPH] 1 (Homo sapiens). In words: Binding affinity to human recombinant carbonyl reductase 1 expressed in Escherichia coli assessed as thermal shift by differential scanning fluorimetry in presence of NADPH. The procedure, abridged: as §1
The target of assay [6] is T3, Serine/threonine-protein kinase PLK4 (Homo sapiens) (UniProt O00444).
T3 sequence (whole entry): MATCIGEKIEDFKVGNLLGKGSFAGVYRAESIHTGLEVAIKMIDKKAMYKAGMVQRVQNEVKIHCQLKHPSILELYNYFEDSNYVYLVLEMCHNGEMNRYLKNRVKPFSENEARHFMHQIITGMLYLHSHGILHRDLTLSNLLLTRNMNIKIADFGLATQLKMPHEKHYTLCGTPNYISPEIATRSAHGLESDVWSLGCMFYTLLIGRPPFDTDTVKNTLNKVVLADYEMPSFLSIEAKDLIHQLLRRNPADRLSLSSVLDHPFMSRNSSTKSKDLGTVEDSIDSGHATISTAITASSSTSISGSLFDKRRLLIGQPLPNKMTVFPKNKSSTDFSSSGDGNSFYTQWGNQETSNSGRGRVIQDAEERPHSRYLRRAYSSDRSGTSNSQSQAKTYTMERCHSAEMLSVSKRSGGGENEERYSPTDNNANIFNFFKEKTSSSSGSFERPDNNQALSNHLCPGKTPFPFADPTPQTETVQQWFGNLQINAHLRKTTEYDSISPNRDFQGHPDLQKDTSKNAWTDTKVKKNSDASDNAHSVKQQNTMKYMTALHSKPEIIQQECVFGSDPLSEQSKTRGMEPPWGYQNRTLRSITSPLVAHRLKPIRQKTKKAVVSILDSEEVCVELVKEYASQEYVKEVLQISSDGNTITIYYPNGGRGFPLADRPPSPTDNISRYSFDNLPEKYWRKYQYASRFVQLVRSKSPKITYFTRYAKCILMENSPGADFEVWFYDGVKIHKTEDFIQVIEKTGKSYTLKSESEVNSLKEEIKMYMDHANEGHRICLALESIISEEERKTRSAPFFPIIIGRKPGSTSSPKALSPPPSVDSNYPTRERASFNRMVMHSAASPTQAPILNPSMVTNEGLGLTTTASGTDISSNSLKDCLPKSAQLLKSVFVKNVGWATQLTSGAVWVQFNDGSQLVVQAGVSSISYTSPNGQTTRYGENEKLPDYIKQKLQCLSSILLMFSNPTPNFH
As to the kind of experiment: Binding affinity to human recombinant PLK4 expressed in Escherichia coli assessed as thermal shift by differential scanning fluorimetry. Summed up: as §1

For assay [7], the target named is Mitogen-activated protein kinase 11 (Homo sapiens) (UniProt Q15759). In words: Binding affinity to human recombinant MAPK11 expressed in Escherichia coli assessed as thermal shift by differential scanning fluorimetry. The procedure, abridged: as §1
The target in assay [8] is Casein kinase I isoform gamma-1 (Homo sapiens) (UniProt Q9HCP0). As to the kind of experiment: Binding affinity to human recombinant CSNK1G1 expressed in Escherichia coli assessed as thermal shift by differential scanning fluorimetry. The procedure, abridged: as §1
For another assay, the species on record is Homo sapiens. In words: Binding affinity to human recombinant DYRK1 expressed in Escherichia coli assessed as thermal shift by differential scanning fluorimetry. The procedure, abridged: as §1
Assay [9] has as its target Serine/threonine-protein kinase 10 (Homo sapiens) (UniProt O94804). As to the kind of experiment: Binding affinity to human recombinant LOK expressed in Escherichia coli assessed as thermal shift by differential scanning fluorimetry. The procedure, abridged:
as §1

The target in assay [10] is Serine/threonine-protein kinase pim-1 (Homo sapiens) (UniProt P11309). In words: Binding affinity to human recombinant PIM1 expressed in Escherichia coli assessed as thermal shift by differential scanning fluorimetry. The procedure, abridged: as §1
The target in assay [11] is T4, Serine/threonine-protein kinase 3 (Homo sapiens) (UniProt Q13188).
T4 sequence (whole entry): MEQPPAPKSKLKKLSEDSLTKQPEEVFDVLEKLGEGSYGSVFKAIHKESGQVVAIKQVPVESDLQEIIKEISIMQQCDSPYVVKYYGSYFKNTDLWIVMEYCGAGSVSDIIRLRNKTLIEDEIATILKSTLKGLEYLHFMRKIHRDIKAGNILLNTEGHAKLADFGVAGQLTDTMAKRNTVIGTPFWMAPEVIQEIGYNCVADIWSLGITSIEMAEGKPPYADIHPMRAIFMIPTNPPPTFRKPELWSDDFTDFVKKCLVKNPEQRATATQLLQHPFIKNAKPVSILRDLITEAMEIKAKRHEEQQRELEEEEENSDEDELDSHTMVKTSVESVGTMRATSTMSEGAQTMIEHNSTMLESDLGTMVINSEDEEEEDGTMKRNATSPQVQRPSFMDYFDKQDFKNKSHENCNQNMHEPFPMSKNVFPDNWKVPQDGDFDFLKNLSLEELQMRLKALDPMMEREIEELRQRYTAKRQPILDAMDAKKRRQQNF
As to the kind of experiment: Binding affinity to human recombinant STK3 expressed in Escherichia coli assessed as thermal shift by differential scanning fluorimetry. The procedure, abridged: as §1

Structures are written as SMILES.

Mitogen-activated protein kinase 11 (Homo sapiens), sequence (Q15759 whole entry, canonical isoform): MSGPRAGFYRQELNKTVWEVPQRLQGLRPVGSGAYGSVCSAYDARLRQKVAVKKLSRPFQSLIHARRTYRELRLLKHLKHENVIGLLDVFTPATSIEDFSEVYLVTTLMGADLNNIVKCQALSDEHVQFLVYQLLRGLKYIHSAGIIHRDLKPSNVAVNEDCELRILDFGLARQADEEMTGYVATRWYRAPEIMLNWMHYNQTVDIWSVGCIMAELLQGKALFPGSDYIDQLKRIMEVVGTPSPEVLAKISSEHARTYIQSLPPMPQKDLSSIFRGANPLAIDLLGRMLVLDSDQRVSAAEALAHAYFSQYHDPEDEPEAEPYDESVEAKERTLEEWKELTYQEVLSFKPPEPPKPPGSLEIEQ
Serine/threonine-protein kinase 10 (Homo sapiens), sequence (O94804 whole entry, looked up): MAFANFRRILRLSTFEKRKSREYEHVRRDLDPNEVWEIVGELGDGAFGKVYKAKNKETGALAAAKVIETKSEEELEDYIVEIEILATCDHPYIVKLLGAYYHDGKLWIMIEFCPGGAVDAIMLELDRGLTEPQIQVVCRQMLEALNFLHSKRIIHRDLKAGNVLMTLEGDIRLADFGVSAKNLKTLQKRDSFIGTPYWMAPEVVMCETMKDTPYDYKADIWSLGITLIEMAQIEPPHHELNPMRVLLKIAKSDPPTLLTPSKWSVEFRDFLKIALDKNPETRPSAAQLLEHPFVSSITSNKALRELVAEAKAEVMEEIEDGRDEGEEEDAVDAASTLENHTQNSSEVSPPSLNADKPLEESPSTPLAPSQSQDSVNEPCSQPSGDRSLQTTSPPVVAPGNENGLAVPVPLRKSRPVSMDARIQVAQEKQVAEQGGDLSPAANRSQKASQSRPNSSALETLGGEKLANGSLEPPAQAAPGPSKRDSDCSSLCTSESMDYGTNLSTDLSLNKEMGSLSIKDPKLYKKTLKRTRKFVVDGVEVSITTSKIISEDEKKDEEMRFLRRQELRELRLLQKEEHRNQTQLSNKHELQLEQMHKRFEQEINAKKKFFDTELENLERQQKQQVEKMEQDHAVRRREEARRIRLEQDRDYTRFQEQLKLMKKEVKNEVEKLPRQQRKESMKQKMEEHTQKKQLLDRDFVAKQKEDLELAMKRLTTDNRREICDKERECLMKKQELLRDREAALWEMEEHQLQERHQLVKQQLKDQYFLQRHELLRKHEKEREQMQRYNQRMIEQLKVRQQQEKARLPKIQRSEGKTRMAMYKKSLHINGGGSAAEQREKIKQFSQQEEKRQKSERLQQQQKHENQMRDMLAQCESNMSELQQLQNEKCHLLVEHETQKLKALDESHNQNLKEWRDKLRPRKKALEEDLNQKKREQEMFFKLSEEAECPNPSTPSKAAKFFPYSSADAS
Casein kinase I isoform gamma-1 (Homo sapiens), sequence (Q9HCP0 whole entry, looked up, canonical isoform): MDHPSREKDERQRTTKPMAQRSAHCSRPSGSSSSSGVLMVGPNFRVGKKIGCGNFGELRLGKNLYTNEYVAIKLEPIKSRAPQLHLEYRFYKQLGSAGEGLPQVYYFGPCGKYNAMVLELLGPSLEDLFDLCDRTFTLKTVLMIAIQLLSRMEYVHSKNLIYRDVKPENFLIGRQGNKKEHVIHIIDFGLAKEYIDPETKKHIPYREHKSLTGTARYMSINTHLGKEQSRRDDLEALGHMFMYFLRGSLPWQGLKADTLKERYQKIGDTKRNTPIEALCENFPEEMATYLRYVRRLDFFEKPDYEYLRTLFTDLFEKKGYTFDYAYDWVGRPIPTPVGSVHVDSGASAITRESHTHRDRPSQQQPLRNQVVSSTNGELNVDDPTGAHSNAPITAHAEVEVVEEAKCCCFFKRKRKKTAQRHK
Serine/threonine-protein kinase pim-1 (Homo sapiens), sequence (P11309 whole entry, looked up): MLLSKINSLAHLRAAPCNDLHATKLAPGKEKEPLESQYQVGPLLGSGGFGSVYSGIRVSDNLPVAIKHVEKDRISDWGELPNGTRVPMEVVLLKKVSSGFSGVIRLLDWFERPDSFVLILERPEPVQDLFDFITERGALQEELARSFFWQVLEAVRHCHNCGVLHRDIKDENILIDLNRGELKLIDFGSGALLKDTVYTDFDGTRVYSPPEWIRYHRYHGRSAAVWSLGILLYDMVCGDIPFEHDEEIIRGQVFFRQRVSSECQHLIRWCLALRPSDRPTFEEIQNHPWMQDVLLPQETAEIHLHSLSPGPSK

In the case of `COc1cc2c(c(OC)c1)C(=O)O[C@@H](C)CCCC(=O)[C@@H](C)CC/C=C/2`, the Tm in assay [1], in assay [2], in [3], in assay [4], in assay [5] and in [6] was under 2 °C throughout. The Tm (in assay [7]; in [8]; in the assay listed under Homo sapiens; in assay [9]; in assay [10]; in [11]) was under 2 °C throughout.

Regarding `COc1cc2c(c(OC)c1)C(=O)O[C@@H](C)CCC[C@@H](O)[C@@H](C)CC/C=C/2`, the Tm in assay [1], in [2], in assay [3], in assay [4], in assay [5] and in assay [6] was under 2 °C each time. In addition, the midpoint of thermal melting (Tm) (in assay [7]; in assay [8]; in the assay filed under Homo sapiens; in assay [9]; in assay [10]; in [11]) was under 2 °C throughout.

Take `C[C@H]1CCCC(=O)CCC/C=C/c2cc(O)cc(O)c2C(=O)O1`: the Tm in [1] was 3.6 °C; in assay [2], under 2 °C; in [3], under 2 °C; in assay [4], under 2 °C; in [5], under 2 °C; in assay [6], under 2 °C. In addition, the Tm was under 2 °C in [7]; under 2 °C in assay [8]; under 2 °C in the assay listed under Homo sapiens; 4.6 °C in assay [9]; 3 °C in assay [10]; under 2 °C in [11].

Take `COC1=C2C[C@@H](C)C[C@H](OC)[C@H](O)[C@@H](C)/C=C(\C)[C@H](OC(N)=O)[C@@H](OC)/C=C\C=C(/C)C(=O)NC(=CC1=O)C2=O`: the Tm in assay [1], in assay [2], in assay [3], in assay [4], in [5] and in assay [6] was under 2 °C each time. Moreover, the Tm (in [7]; in [8]; in the assay listed under Homo sapiens; in [9]; in assay [10]; in assay [11]) was under 2 °C in each case.

Take `C[C@H]1CCCC(=O)[C@@H](C)CC/C=C/c2cc(O)cc(O)c2C(=O)O1`: the midpoint of thermal melting (Tm) was 3.9 °C in [1]; under 2 °C in [2]; under 2 °C in assay [3]; under 2 °C in assay [4]; under 2 °C in assay [5]; under 2 °C in assay [6]. Moreover, the Tm in assay [7] is under 2 °C; in assay [8] it was under 2 °C; in the assay listed under Homo sapiens, under 2 °C; in [9], under 2 °C; in assay [10] it was 2.2 °C; in [11], under 2 °C.

In the case of `COc1cc(O)c2c(c1)/C=C/CC[C@H](C)C(=O)CCC[C@H](C)OC2=O`, the Tm in assay [1], in [2], in assay [3], in assay [4], in assay [5] and in [6] was under 2 °C throughout. The melting temperature (Tm) (in [7]; in [8]; in the assay listed under Homo sapiens; in [9]; in assay [10]; in [11]) was under 2 °C each time.

For the molecule `C[C@@H]1C[C@H]2O[C@@H]2/C=C\C=C\C(=O)Cc2c(Cl)c(O)cc(O)c2C(=O)O1` [RADICICOL], the Tm in assay [1] is 4.6 °C; in assay [2], under 2 °C; in [3] it was under 2 °C; in [4], under 2 °C; in assay [5] it was under 2 °C; in [6] it was under 2 °C. The melting temperature (Tm) (in assay [7]; in assay [8]; in the assay listed under Homo sapiens; in assay [9]; in assay [10]; in assay [11]) was under 2 °C throughout.
